Laboratory results reported in PubChem BioAssay.
The source made the active and inactive calls.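 Rule for the calls, unless noted: active = visual image review flags a hit and inhibition of aggregation exceeds 20%; inconclusive = visual hit but inhibition at or below 20%; inactive = no hit on visual image review.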

Assays:
[1] = inhibitors of TNFa-induced NFkB p65 translocation, primary screen, imaging, HUVEC, MLSMR starter and 10KST1 sets (AID 438;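 active = inhibition above 20% together with a positive visual image hit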;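 note: compound added about 3h40 before a 20 min TNFalpha stimulation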;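 for inhibition: signal is the nuclear over cytoplasmic p65 intensity ratio per well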); conditions: HUVEC TNFa-induced p65 nuclear translocation; cell count: measured here: nuclei count (cytotoxicity indicator), at 2.08 µM; inhibition: at 2 µM, stronger effect = higher value, 0% TNFa-plus-vehicle, 100% no-TNFa wells
[2] = inhibitors of mutant huntingtin aggregation, primary screen, imaging, exon1htt(103Q)mCFP cells, high-content imaging (AID 483); conditions: exon1htt(103Q)mCFP cell line, aggregate imaging, at 2 µM; inhibition of aggregation: stronger effect = higher value; nuclei count: measured here: cell count, toxicity;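 note: compound exposure lasted 3 days before fixation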;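 for nuclei count: percent of the per-plate median nuclei count of sample wells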
[3] = inhibitors of E-selectin induction by TNFa, primary screen, imaging, HUVEC, immunofluorescence, MLSMR starter and 10KST1 sets (AID 487;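 active = visually confirmed hit in the image check and inhibition above 20%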;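 for inhibition: signal is fraction of cell area covered by stained E-selectin grains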;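 for nuclei count: 100% = median nuclei count of all wells on the same plate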); conditions: HUVEC TNFalpha-induced E-selectin immunofluorescence imaging, at 2 µM; inhibition: stronger effect = higher value; nuclei count: measured here: cell number, toxicity
[4] = molecular target: Voltage-gated potassium channel subunit beta-2 (Rattus norvegicus) (UniProt P62483); test: KvBeta enzyme negative modulators, primary screen, biochemical, NADPH fluorescence (AID 622;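 active = fluorescence slope higher than the sample average by over 3 SD, cut at about -0.22 in these data, passing the limit was not always enough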;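 note: slope of raw intensity against log time taken from 70 to 1610 s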); conditions: recombinant KvBeta, 4-cyanobenzaldehyde reduction, at 10 µM, stronger effect = higher value
[5] = molecular target: Voltage-gated potassium channel subunit beta-2 (Rattus norvegicus) (UniProt P62483); test: KvBeta positive modulators, primary screen, biochemical, NADPH fluorescence (AID 623;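 active = NADPH fluorescence slope more negative than the mean of all samples by about 3 SD, 99.7% confidence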;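 note: fluorescence intensity change per second fitted from 20 to 320 s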); conditions: Recombinant KvBeta, NADPH fluorescence decrease slope, 10 min; at 10 µM; stronger effect = lower value
[6] = molecular target: Muscarinic acetylcholine receptor M4 (Homo sapiens) (UniProt P08173); test: compounds altering M4/GIRK thallium flux, either direction, primary screen, M4 allosteric agonist project, cell-based, HEK293 M4/GIRK, BTC-AM (AID 625;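 active = fluorescence slope after compound addition differing from the mean of all tested samples at 99.7% confidence, mostly higher but some lower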;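 note: thallium influx through GIRK channels coupled to M4 in HEK293 cells with BTC-AM dye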); conditions: at 10 µM, actives lie on both sides
How it was run: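 Material – HEK293 cells with M4 receptor and GIRK channels · Buffer or medium – pH 7.3 thallium assay buffer · Doses – one dose, 10 µM final · Timing – cells overnight at 37 °C, BTC-AM loading 1 h, reads 2 min total · Measured by – kinetic fluorescence with BTC-AM dye · Controls – carbachol and DMSO controls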

[7] = inhibitors of Sendai virus-induced IRF3 signaling, primary screen, TLR/RLR signaling modifier project, cell-based, Sendai virus stimulus, luciferase, 10K MLSCN set (AID 602276;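 active = inhibition at or above 50% at 10 µM; inactive = inhibition below 50%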;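 note: firefly luciferase from ISG56 promoter only with Renilla not read in this screen; 0% = Sendai virus plus DMSO and 100% = medium plus DMSO without virus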); conditions: HEK293 RL24 IRF3 luciferase reporter, at 10 µM, stronger effect = higher value
[8] = inhibitors of poly I:C-induced TLR3 signaling, primary screen, cell-based, poly I:C stimulus, luciferase, 10K MLSCN set (AID 602277;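 active = inhibition of the reporter signal at or above 50%; inactive = inhibition below 50%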); conditions: HEK293-TLR3 RL24 IRF3 luciferase reporter, at 10 µM, stronger effect = higher value

Sequence of Muscarinic acetylcholine receptor M4 (Homo sapiens) (P08173 whole entry, looked up): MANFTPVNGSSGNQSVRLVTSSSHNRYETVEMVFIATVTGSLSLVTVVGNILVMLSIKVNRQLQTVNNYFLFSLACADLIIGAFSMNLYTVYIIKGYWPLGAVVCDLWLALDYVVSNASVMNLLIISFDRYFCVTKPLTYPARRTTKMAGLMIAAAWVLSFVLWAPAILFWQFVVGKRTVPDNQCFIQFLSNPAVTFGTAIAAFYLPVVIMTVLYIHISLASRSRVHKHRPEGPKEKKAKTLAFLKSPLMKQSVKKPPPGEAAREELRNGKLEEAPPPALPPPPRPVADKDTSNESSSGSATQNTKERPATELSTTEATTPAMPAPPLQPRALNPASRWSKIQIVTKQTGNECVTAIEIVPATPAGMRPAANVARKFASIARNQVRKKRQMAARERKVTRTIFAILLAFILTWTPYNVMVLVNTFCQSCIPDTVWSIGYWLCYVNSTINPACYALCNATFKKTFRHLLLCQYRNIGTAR
Sequence of Voltage-gated potassium channel subunit beta-2 (Rattus norvegicus) (P62483 whole entry, looked up): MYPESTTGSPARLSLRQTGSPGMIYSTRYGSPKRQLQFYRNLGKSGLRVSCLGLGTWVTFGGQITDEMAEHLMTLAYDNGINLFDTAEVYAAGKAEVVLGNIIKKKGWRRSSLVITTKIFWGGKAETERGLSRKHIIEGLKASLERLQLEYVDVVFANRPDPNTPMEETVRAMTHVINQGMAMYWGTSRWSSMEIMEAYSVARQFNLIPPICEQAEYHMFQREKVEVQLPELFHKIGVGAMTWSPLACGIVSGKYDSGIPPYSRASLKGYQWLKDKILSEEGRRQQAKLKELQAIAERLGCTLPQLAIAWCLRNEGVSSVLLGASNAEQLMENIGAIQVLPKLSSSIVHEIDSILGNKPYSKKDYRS

Row | SMILES | cell count [1] | inhibition [1] | inhibition of aggregation [2] | nuclei count [2] [%] | inhibition [3] | nuclei count [3] [%] | fluorescence slope [4] | NADPH fluorescence slope [5] | fluorescence slope [6] | inhibition [7] | inhibition [8]
1 | Cc1noc(NS(=O)(=O)c2ccc(NC(=O)CCC3CCCC3)cc2)c1C | 472 | 2.1% (inactive) | -12.2% (inactive) | 83.5 | -147% (inactive) | 115 | -0.557 (inactive) | -1.2e-05 (inactive) | 0.00725 (inactive) | 19.6% (inactive) | 11.2% (inactive)
2 | Cc1cc2nc3c(nc2cc1C)C1(C(=O)O)CCC3(C)C1(C)C (configuration not stated) | 376 | -12.3% (inactive) | -4.4% (inactive) | 95 | -109% (inactive) | 101 | -0.547 (inactive) | -0.000111 (inactive) | 0.00318 (inactive) | 13.5% (inactive) | 15.6% (inactive)
3 | COc1cccc(C(c2nnnn2Cc2ccccc2)N2CCN(C(=O)c3ccco3)CC2)c1OC (configuration not stated) | 414 | 4.3% (inactive) | 5% (inactive) | 69.9 | -195% (inactive) | 161 | -0.473 (inactive) | -2e-05 (inactive) | 0.00486 (inactive) | 8.65% (inactive) | 11.2% (inactive)
4 | CC(c1ccco1)N(C(=O)c1ccc(S(=O)(=O)N2CCCCC2)cc1)c1ccccn1 (configuration not stated) | 265 | 18.1% (inactive) | 13.8% (inactive) | 109 | -32.7% (inactive) | 105 | -0.506 (inactive) | -0.000211 (active) | 0.0101 (inactive) | 6.94% (inactive) | 8.51% (inactive)
5 | CCOC(=O)CSc1nnc(CNC(=O)c2ccc(S(=O)(=O)N3CCCC3)cc2)n1C | 617 | 1.2% (inactive) | 1.3% (inactive) | 96.9 | -54.4% (inactive) | 122 | -0.58 (inactive) | -8.2e-06 (inactive) | 0.00697 (inactive) | 12.8% (inactive) | 18.7% (inactive)
6 | Clc1ccc(Cn2ncc3c(NCc4cccnc4)ncnc32)cc1 | 321 | -13.5% (inactive) | -3.5% (inactive) | 113 | 41.6% (inactive) | 82 | -0.55 (inactive) | -0.000128 (inactive) | 0.00407 (inactive) | 13.3% (inactive) | -35.2% (inactive)
7 | CCn1cc(C(=O)OCC(=O)OC2CC(C)CCC2C(C)C)c(=O)c2ccc(C)nc21 (configuration not stated) | 519 | -21.2% (inactive) | 2.5% (inactive) | 92.5 | 26.8% (inactive) | 104 | -0.416 (inactive) | -0.000351 (inactive) | 0.00567 (inactive) | 18.5% (inactive) | 5.31% (inactive)
8 | COc1ccccc1N1CCN(C(=O)C2CC=CCC2C(=O)O)CC1 (configuration not stated) | 444 | -1.8% (inactive) | -7.5% (inactive) | 87.8 | 24.2% (inactive) | 44.5 | -0.454 (inactive) | -1.2e-05 (inactive) | 0.00504 (inactive) | 18.1% (inactive) | 16.3% (inactive)
9 | C/C(Cl)=C\Cn1c(Nc2ccc(C)cc2)nc2c1c(=O)n(C)c(=O)n2C | 533 | -1.1% (inactive) | 24.5% (inactive) | 78.9 | -73.9% (inactive) | 117 | -0.572 (inactive) | -4.2e-05 (inactive) | 0.00543 (inactive) | 16.1% (inactive) | 17.5% (inactive)
10 | CCOC(=O)c1ccc(NC(=O)CCNc2c(N3CCCC3)c(=O)c2=O)cc1 | 266 | 0% (inactive) | 26.6% (inactive) | 70.7 | -20.2% (inactive) | 117 | -0.609 (inactive) | 5.7e-06 (inactive) | 0.00478 (inactive) | 4.44% (inactive) | 10.6% (inactive)
11 | O=C(Nc1ccccc1)N(Cc1cccnc1)Cc1ccco1 | 335 | -0.7% (inactive) | 5.9% (inactive) | 97.2 | -36.9% (inactive) | 103 | -0.463 (inactive) | -3.6e-05 (inactive) | 0.00427 (inactive) | 18.2% (inactive) | 14.3% (inactive)
12 | Cc1cc(C)n2nc(S(=O)(=O)N(C)Cc3ccccc3)nc2n1 | 560 | -10.1% (inactive) | -1.6% (inactive) | 110 | -35.3% (inactive) | 116 | -0.313 (inactive) | -3.3e-05 (inactive) | 0.00664 (inactive) | -4.55% (inactive) | 8.01% (inactive)
13 | Cc1ccc(C)c(N2C(=O)CN=C2Nc2ccccc2Cl)c1 | 441 | 14.6% (inactive) | 0.8% (inactive) | 96.7 | 18.2% (inactive) | 113 | -0.577 (inactive) | -4.1e-05 (inactive) | 0.00593 (inactive) | 13% (inactive) | 24.3% (inactive)
14 | CCOC(=O)N1CCN(C(=O)CCc2c(C)nc3c(c(C)nn3-c3ccc(C)c(C)c3)c2C)CC1 | 653 | 0.9% (inactive) | -9.9% (inactive) | 100 | -63.4% (inactive) | 116 | -0.594 (inactive) | 1.1e-05 (inactive) | 0.00541 (inactive) | 20.5% (inactive) | 13.8% (inactive)
15 | N#Cc1c(NC(=O)CSc2nnnn2C2CCCC2)sc2c1CCCC2 | 527 | -1.8% (inactive) | -3.6% (inactive) | 114 | 36.6% (inactive) | 109 | -0.392 (inactive) | 2.8e-05 (inactive) | 0.00642 (inactive) | 11% (inactive) | 26.3% (inactive)
16 | Cc1ccc(S(=O)(=O)N(CC(=O)N2CCOCC2)CC(=O)N2CCOCC2)cc1 | 676 | -9% (inactive) | -5.6% (inactive) | 108 | -163% (inactive) | 106 | -0.486 (inactive) | -1.3e-05 (inactive) | 0.00519 (inactive) | 13% (inactive) | 27.1% (inactive)
17 | CCOc1cc(C)c(C(C)C)cc1S(=O)(=O)N1CCN(C)CC1 | 775 | -2.4% (inactive) | 19% (inactive) | 93.4 | -3% (inactive) | 112 | -0.475 (inactive) | 1.9e-05 (inactive) | 0.00438 (inactive) | -9.48% (inactive) | -5.37% (inactive)
18 | COc1ccc(CN2C(=O)c3ccccc3C2C(=O)NC2CCCC2)c(OC)c1 (configuration not stated) | 671 | -4.8% (inactive) | 8.3% (inactive) | 87.1 | -53.3% (inactive) | 112 | -0.443 (inactive) | -4.9e-05 (inactive) | 0.00535 (inactive) | 14.9% (inactive) | 9.49% (inactive)
19 | CC(C)CNC(=O)C1C2C=CC(C2)C1C(=O)O (configuration not stated) | 456 | -2.9% (inactive) | -8.2% (inactive) | 98.4 | -33.7% (inactive) | 128 | -0.535 (inactive) | -4e-05 (inactive) | 0.00535 (inactive) | 13.4% (inactive) | 20.4% (inactive)
20 | CCCOc1ccc(/C(O)=C2/C(=O)C(=O)N(CCCOC)C2c2ccncc2)cc1 (configuration not stated) | 593 | 5.8% (inactive) | 4% (inactive) | 97.6 | 1.9% (inactive) | 108 | -0.29 (inactive) | -6.1e-05 (inactive) | 0.00606 (inactive) | 13.1% (inactive) | 2.66% (inactive)
21 | CCN(CC)C(=O)CSc1nc2ccccc2c(=O)n1CCC(=O)NCc1ccc(F)cc1 | 471 | -6.6% (inactive) | 15.2% (inactive) | 108 | -22% (inactive) | 112 | -0.516 (inactive) | 5.1e-05 (inactive) | 0.00599 (inactive) | -10.2% (inactive) | -7.71% (inactive)
22 | O=C1CC(c2ccccc2)CC(O)=C1C=NCCCN1CCOCC1 (configuration not stated) | 307 | 3.9% (inactive) | 22.3% (inactive) | 88.8 | 49.8% (inactive) | 69.3 | -0.466 (inactive) | -4e-06 (inactive) | 0.00557 (inactive) | 7.43% (inactive) | 9.1% (inactive)
23 | CCS(=O)(=O)N1CCC(C(=O)N2CCOCC2)CC1 | 647 | -7.3% (inactive) | -7% (inactive) | 95.7 | 27.5% (inactive) | 94.4 | -0.574 (inactive) | -2.5e-05 (inactive) | 0.00531 (inactive) | 12.1% (inactive) | 15.7% (inactive)
24 | CC(=O)N1C(=O)C2(C(C#N)=C(N)Oc3cc(C)oc(=O)c32)c2ccccc21 (configuration not stated) | 438 | 3.8% (inactive) | -2.1% (inactive) | 108 | -54.5% (inactive) | 110 | -0.511 (inactive) | -0.00027 (inactive) | 0.00547 (inactive) | -9.7% (inactive) | -6.69% (inactive)
25 | Cc1cc(C)n(Cc2nc3ccccc3n2C)n1 | 451 | 7% (inactive) | 4% (inactive) | 100 | -24.9% (inactive) | 119 | -0.577 (inactive) | -3.2e-05 (inactive) | 0.0071 (inactive) | 4.33% (inactive) | 36.3% (inactive)
26 | CC(C)(C)OC(=O)NC(CCNC=C1C(=O)OC(C)(C)OC1=O)C(=O)O (configuration not stated) | 255 | 7.2% (inactive) | 12.3% (inactive) | 106 | -87% (inactive) | 103 | -0.299 (inactive) | -5.2e-05 (inactive) | 0.00613 (inactive) | 5.28% (inactive) | 0.81% (inactive)
27 | COc1ccc(NS(=O)(=O)c2c(C)[nH]c(=O)[nH]c2=O)c(OC)c1 | 409 | 3.8% (inactive) | 7.4% (inactive) | 103 | -40.5% (inactive) | 113 | -0.565 (inactive) | -2.6e-05 (inactive) | 0.00529 (inactive) | 7.23% (inactive) | 13.8% (inactive)
